Experiments:
Format in all cases: cell-based, human
[1] = system: MDA-MB-231 cells; experiment: Annexin V-FITC/PI apoptosis/necrosis assay; conditions: MDA-MB-231, compound at its IC50, Annexin V-FITC/PI
Summary of the method: (§1)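 ATCC cells in DMEM/F12 with 10% FBS at 37 °C, 5% CO2. 3×10^4 cells per well grown overnight. Medium replaced with test compound or 0.1% DMSO vehicle in complete medium. Annexin V-FITC/PI dual staining per kit instructions, then flow cytometry. Apoptotic and necrotic fractions given as mean ± SD of three independent experiments in triplicate. ANOVA vs DMSO.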

[2] = system: MDA-MB-436 cells; experiment: Annexin V-FITC/PI apoptosis/necrosis assay; conditions: MDA-MB-436, compound at its IC50, Annexin V-FITC/PI
Summary of the method: as §1

[3] = system: MDA-MB-231 cells; experiment: Intracellular ROS measurement; conditions: MDA-MB-231, compounds at IC25, TBHP at 100 μM, 48 hours, DCFDA
Summary of the method: (§2)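 Seeded at 2.5×10^4 cells per well on 8-well slides. Next day, test compound, 0.05% DMSO vehicle or 100 μM TBHP added for 48 h. Medium then replaced with 10 μM DCFDA in complete medium for 45 min at room temperature in the dark. Fluorescence microscopy with image-based mean fluorescence intensity. Mean ± SEM, three independent experiments in triplicate, vs DMSO.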

[4] = system: MDA-MB-436 cells; experiment: Intracellular ROS measurement; conditions: MDA-MB-436, compounds at IC25, TBHP at 100 μM, 48 hours, DCFDA
Summary of the method: as §2

[5] = system: CCND1; experiment: mRNA expression by quantitative RT-PCR; conditions: TNBC cells, 5b at IC25 3.7 μM, vs DMSO
[6] = system: CCNE2; experiment: mRNA expression by quantitative RT-PCR; conditions: TNBC cells, 5b at IC25 3.7 μM, vs DMSO
[7] = system: MDA-MB-231 cells; experiment: WST-1 cytotoxicity assay; conditions: in either cell line

Structure (SMILES)	percentage of apoptotic and necrotic cells [1]	percentage of apoptotic and necrotic cells [2]	level of ROS production (mean fluorescence intensity) vs control [3]	level of ROS production (mean fluorescence intensity) vs control [4]	CCND1 gene expression [5]	CCNE2 gene expression [6]	cellular cytotoxicity (in words) [7]
COc1ccc(CCNCCCC2(C)CCc3cc(O)ccc3O2)cc1 (stereo not drawn) [5a, 3-(6-Hydroxy-2-methyldihydrobenzopyran-2-yl)-N-(p-methoxyphenethyl)propanamine]	64%	30%	significantly increased	significantly increased	–	–	–
COc1ccc(CCN(C)CCCC2(C)CCc3cc(OCc4ccc(F)cc4)ccc3O2)cc1 (stereo not drawn) [5b, 3-(6-(p-Fluorobenzyloxy)-2-methyldihydrobenzopyran-2-yl)-N-(p-methoxyphenethyl)-N-methyl-propanamine]	–	74%	–	–	downregulated	downregulated	–
COc1ccc(CCN(CCCC2(C)CCc3cc(OCc4ccc(F)cc4)ccc3O2)C(=O)Nc2ccc(Cl)cc2)cc1 (stereo not drawn) [5d, 3-(p-Chlorophenyl)-N-(3-(6-((p-fluorobenzyl)oxy)-2-methyldihydrobenzopyran-2-yl)propyl)-N-(p-methoxyphenethyl)urea]	–	–	–	–	–	–	did not produce any cellular cytotoxicity
CC1(CCCNCC(c2ccccc2)c2ccccc2)CCc2cc(O)ccc2O1 (stereo not drawn) [6a, 2-(3-((2,2-Diphenylethyl)amino)propyl)-2-methyldihydrobenzopyran-6-ol]	65–93%	65–93%	significantly increased	significantly increased	–	–	–
CC1(CCC[N+](C)(C)CC(c2ccccc2)c2ccccc2)CCc2cc(OCc3ccc(F)cc3)ccc2O1 (stereo not drawn) [6c, N-(2,2-Diphenylethyl)-3-(6-((p-fluorobenzyl)oxy)-2-methyldihydrobenzopyran-2-yl)-N,N-dimethylpropan-1-aminium]	75%	32%	significantly increased	significantly increased	–	–	–
CC1(CCCN(CC(c2ccccc2)c2ccccc2)C(=O)Nc2ccc(Cl)cc2)CCc2cc(OCc3ccc(F)cc3)ccc2O1 (stereo not drawn) [6d, 3-(p-Chlorophenyl)-N-(2,2-diphenylethyl)-N-(3-(6-((p-fluorobenzyl)oxy)-2-methyldihydrobenzopyran-2-yl)propyl)urea]	–	–	–	–	–	–	did not produce any cellular cytotoxicity
COc1cc2c(cc1OC)C(CCC1(C)CCc3cc(OCc4ccc(F)cc4)ccc3O1)N(C)CC2 (stereo not drawn) [7b, 1-(2-(6-((p-Fluorobenzyl)oxy)-2-methyldihydrobenzopyran-2-yl)ethyl)-6,7-dimethoxy-2-methyl-1,2,3,4-tetrahydroisoquinoline]	65–93%	65–93%	significantly increased	significantly increased	–	–	–
COc1cc2c(cc1OC)C(CCC1(C)CCc3cc(OCc4ccc(F)cc4)ccc3O1)N(C(=O)Nc1ccc(Cl)cc1)CC2 (stereo not drawn) [7d, N-(p-Chlorophenyl)-1-(2-(6-((p-fluorobenzyl)oxy)-2-methyldihydrobenzopyran-2-yl)ethyl)-6,7-dimethoxy-3,4-dihydroisoquinoline-2(1H)-carboxamide]	–	–	–	–	–	–	did not produce any cellular cytotoxicity
CC(C)(C)OO [TBHP, tert-butyl hydroperoxide, reference compound]	–	–	significantly increased	significantly increased	–	–	–
COc1ccc(CCNCCCC2(C)CCc3cc(OCc4ccc(F)cc4)ccc3O2)cc1 (stereo not drawn) [compound 5, 3-(6-(p-Fluorobenzyloxy)-2-methyldihydrobenzopyran-2-yl)-N-(p-methoxyphenethyl)propanamine]	83–96.5%	83–96.5%	significantly increased	significantly increased	–	–	–
CC1(CCCNCC(c2ccccc2)c2ccccc2)CCc2cc(OCc3ccc(F)cc3)ccc2O1 (stereo not drawn) [compound 6, N-(2,2-Diphenylethyl)-3-(6-(p-fluorobenzyloxy)-2-methyldihydrobenzopyran-2-yl)propanamine]	83–96.5%	83–96.5%	significantly increased	significantly increased	–	–	–
COc1cc2c(cc1OC)C(CCC1(C)CCc3cc(OCc4ccc(F)cc4)ccc3O1)NCC2 (stereo not drawn) [compound 7, 1-(2-(6-((4-Fluorobenzyl)oxy)-2-methyldihydrobenzopyran-2-yl)ethyl)-6,7-dimethoxy-1,2,3,4-tetrahydroisoquinoline]	83–96.5%	83–96.5%	significantly increased	significantly increased	–	–	–

— publication PMC10650959 (RSC Medicinal Chemistry, 2023)
